Laboratory results: ChEMBL document CHEMBL4477197, “Antitumor Activity of Spicatoside A by Modulation of Autophagy and Apoptosis in Human Colorectal Cancer Cells” (J Nat Prod, 2016)
Active and inactive are the calls of the source. No cut-off for these calls is given here.

What was measured:
[1] = Toxicity in BALB/c-nu mouse xenografted with human HCT116 cells assessed as overt toxicity at 2.5 to 5 mg/kg, ip administered three times per week for 28 days measured during compound dosing relative to control; format: organism-based; conditions: in vivo, 672 h
Summary of the method: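 Nude mice carried subcutaneous flank HCT116 implants (2 × 10^6 cells in 200 μL medium). At about 200 mm3 they were randomised into groups of five. Compound at 2.5 or 5 mg/kg in saline with 0.5% Tween 80 was given ip three times weekly for 4 weeks; controls received vehicle. Body weight was monitored throughout for toxicity.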

HCT-116 [2] = assay: Induction of apoptosis in human HCT116 cells assessed as increase in t-BID levels after 48 hrs by Western blot analysis; format: functional, cell-based
HCT-116 [3] = assay: Induction of apoptosis in human HCT116 cells assessed as activation of caspase 3 at 10 to 30 uM after 48 hrs by Western blot analysis; format: functional, cell-based
Summary of the method: (§1)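 HCT116 cells were treated with the indicated concentrations for 48 h. Lysates were prepared in SDS sample buffer and 10–30 μg protein was separated by SDS-PAGE, blotted to PVDF and blocked in 5% BSA. Cleaved caspase-8, -9, -3 and PARP were detected by ECL.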

HCT-116 [4] = assay: Induction of apoptosis in human HCT116 cells assessed as caspase 8 cleavage at 30 uM upto 48 hrs by Western blot analysis; format: functional, cell-based
Summary of the method: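 Time course: HCT116 cells were exposed to 30 μM compound for 6, 12, 24, 36 and 48 h. LC3-II, beclin 1, cleaved caspase-8 and cleaved PARP were measured by Western blot (SDS-PAGE, PVDF, ECL) with β-actin as internal standard.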

HCT-116 [5] = assay: Cell cycle arrest in human HCT116 cells assessed as accumulation at subG1 phase at 10 uM after 48 hrs by propidium iodide staining based flow cytometry; format: functional
HCT-116 [6] = assay: Antitumor activity against human HCT116 cells xenografted in BALB/c-nu mouse assessed as inhibition of tumor weight at 5 mg/kg, ip administered three times per week for 28 days measured post dosing relative to control; format: functional; conditions: HCT-116, ip, 672 h
Summary of the method: (§2)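 Nude mice bearing subcutaneous HCT116 flank tumors (2 × 10^6 cells) were randomized at ~200 mm3, five per group. Dosing was 2.5 or 5 mg/kg ip in saline/0.5% Tween 80, three times weekly for 28 days, with vehicle controls. Tumors were excised on day 28 and weighed; inhibition was expressed against the vehicle group.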

HCT-116 [7] = assay: Induction of autophagy in human HCT116 cells assessed as formation of acidic vesicular organelles at 20 uM after 24 hrs in presence of bafilomycin A1 by acridine orange staining based assay; format: functional, cell-based
Summary of the method: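 Cells were seeded at 1 × 10^5/well, grown 24 h, then treated 24 h with 20 μM compound, 2.5 nM bafilomycin A1, or both. They were stained with acridine orange (2 μg/mL) for 15 min and washed in DPBS. AO-positive cells were quantified by high-content imaging and expressed as an index versus vehicle. Triplicates.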

[8] = biological target: Mitogen-activated protein kinase; ERK1/ERK2 (Homo sapiens) (UniProt P27361+P28482); assay: Inhibition of ERK1/2 phosphorylation in human HCT116 cells after 24 hrs by Western blot analysis; format: cell-based
Mitogen-activated protein kinase; ERK1/ERK2 (Homo sapiens), sequence (P27361 whole entry, looked up): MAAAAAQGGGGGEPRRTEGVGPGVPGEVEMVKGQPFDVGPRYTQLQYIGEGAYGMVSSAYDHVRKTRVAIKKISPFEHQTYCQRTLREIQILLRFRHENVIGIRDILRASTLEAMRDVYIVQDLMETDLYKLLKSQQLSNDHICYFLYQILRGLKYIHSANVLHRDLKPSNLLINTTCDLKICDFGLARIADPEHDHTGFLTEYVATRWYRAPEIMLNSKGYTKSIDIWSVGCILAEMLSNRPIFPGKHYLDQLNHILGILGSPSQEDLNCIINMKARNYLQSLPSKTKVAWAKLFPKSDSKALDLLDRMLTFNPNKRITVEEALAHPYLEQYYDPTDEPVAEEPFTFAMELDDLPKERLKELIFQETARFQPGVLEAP
Mitogen-activated protein kinase; ERK1/ERK2 (Homo sapiens), sequence (P28482 whole entry, looked up): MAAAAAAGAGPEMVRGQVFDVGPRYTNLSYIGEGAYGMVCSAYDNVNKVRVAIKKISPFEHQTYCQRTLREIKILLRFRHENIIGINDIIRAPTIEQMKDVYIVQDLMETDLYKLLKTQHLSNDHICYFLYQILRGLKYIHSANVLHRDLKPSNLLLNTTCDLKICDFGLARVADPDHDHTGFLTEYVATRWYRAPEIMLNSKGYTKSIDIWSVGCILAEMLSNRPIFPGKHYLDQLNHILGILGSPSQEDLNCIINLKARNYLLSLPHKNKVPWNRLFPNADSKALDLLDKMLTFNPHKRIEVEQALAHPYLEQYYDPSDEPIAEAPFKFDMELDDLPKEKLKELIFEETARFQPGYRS

HCT-116 [9] = assay: Antitumor activity against human HCT116 cells xenografted in BALB/c-nu mouse assessed as inhibition of tumor volume at 2.5 mg/kg, ip administered three times per week for 28 days measured every 3 to 4 days of dosing relative to control; format: functional; conditions: HCT-116, ip
Summary of the method: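 HCT116 cells (2 × 106 in 200 μL medium) injected subcutaneously into the right flank of nude mice; at ~200 mm3, mice randomized into groups of five. Compound at 2.5 or 5 mg/kg, dissolved in normal saline with 0.5% Tween 80, given ip three times weekly for 28 days; vehicle controls got equal volume. Tumor volume measured by caliper every 3–4 days.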

[10] = Inhibition of PI3K/Akt/mTOR in human HCT116 cells assessed as upregulation of PTEN at 10 to 30 uM after 24 hrs by Western blot analysis; format: cell-based
Summary of the method: (§3)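 HCT116 cells (RPMI 1640, 10% FBS, 37 °C, 5% CO2) exposed to the compound for 24 h, then lysed in 2× SDS sample buffer with NaF and orthovanadate and boiled. BCA-normalised protein (10−30 μg) run on 6−15% SDS-PAGE and blotted to PVDF. Blocked in 5% BSA/PBS-Tween, probed for PI3K, PTEN, Akt and mTOR, and detected by ECL. Blots are representative of three determinations.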

[11] = Inhibition of PI3K/Akt/mTOR in human HCT116 cells assessed as suppression of Akt phosphorylation at Ser473 at 10 to 30 uM after 24 hrs by Western blot analysis; format: cell-based; summary of the method: as §3
HCT-116 [12] = assay: Induction of apoptosis in human HCT116 cells assessed as activation of caspase 8 at 10 to 30 uM after 48 hrs by Western blot analysis; format: functional, cell-based; summary of the method: as §1
MDA-MB-231 = assay: Antiproliferative activity against human MDA-MB-231 cells after 24 to 72 hrs by SRB assay; format: functional, cell-based
Summary of the method: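 Cells from ATCC were grown at 37 °C in 5% CO2, in RPMI 1640 (A549, HCT116, SNU-638) or DMEM (MDA-MB-231, SK-HEP-1, MRC5) with 10% FBS. They were seeded at 6 × 10^3 cells/well for 24 h, then exposed for 72 h. Cells were TCA-fixed, stained with 0.4% SRB, and read at 515 nm against day-zero plates. IC50 came from nonlinear regression, as means ± SD.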

[13] = biological target: MAP kinase p38 (Homo sapiens) (UniProt O15264+Q15759+Q16539+P53778); assay: Induction of p38 phosphorylation in human HCT116 cells after 24 hrs by Western blot analysis; format: cell-based
HCT-116 [14] = assay: Induction of autophagy in human HCT116 cells assessed as accumulation of LC3-2 after 24 hrs by Western blot analysis; format: functional, cell-based
Summary of the method: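 HCT116 cells were cultured 24 h with the indicated concentrations. Lysates were made in SDS buffer with NaF and orthovanadate and quantified by BCA; 10–30 μg protein was separated by 6–15% SDS-PAGE and transferred to PVDF. After 5% BSA blocking, blots were probed for LC3-II, beclin 1, p62, LAMP1 and cathepsin D, with ECL detection.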

HCT-116 [15] = assay: Induction of caspase 8 cleavage in human HCT116 cells at 30 uM after 48 hrs in presence of caspase 8 inhibitor z-IETD-FMK by Western blot analysis; format: functional, cell-based
Summary of the method: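 HCT116 cells were cultured 48 h with 30 μM compound, with or without 20 μM z-IETD-FMK. Lysates were made in SDS loading buffer and 10–30 μg protein was resolved by 6–15% SDS-PAGE and transferred to PVDF. Blots were probed for cleaved caspase-8, beclin 1, cleaved beclin 1 and LC3-II, and detected by ECL.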

[16] = Inhibition of PI3K/Akt/mTOR in human HCT116 cells assessed as downregulation of PI3K p85 at 10 to 30 uM after 24 hrs by Western blot analysis; format: cell-based; summary of the method: as §3
HCT-116 [17] = assay: Antitumor activity against human HCT116 cells xenografted in BALB/c-nu mouse assessed as inhibition of tumor weight at 2.5 mg/kg, ip administered three times per week for 28 days measured post dosing relative to control; format: functional; conditions: HCT-116, ip, 672 h; summary of the method: as §2

inhibition [8]: Dose-dependent effect
IC50 (MDA-MB-231): 29.6 µM
Activity [13]: Dose-dependent effect
Compound: C[C@H]1CC[C@@]2(OC1)O[C@H]1C[C@H]3[C@@H]4CC=C5C[C@@H](O)C[C@@H](O[C@@H]6O[C@H](C)[C@H](O)[C@H](O[C@@H]7OC[C@@H](O)[C@H](O)[C@H]7O)[C@H]6O[C@@H]6O[C@H](CO)[C@@H](O)[C@H](O)[C@H]6O)[C@]5(C)[C@H]4CC[C@]3(C)[C@H]1[C@@H]2C
Activity [1]: Non-Toxic
Activity (HCT-116 [2]): Dose-dependent effect
Activity (HCT-116 [3]): Active
Activity (HCT-116 [4]): Active
Activity (HCT-116 [5]): 5.52%
inhibition in vivo at 5 mg/kg (HCT-116 [6]): 56.6%
Activity (HCT-116 [7]): inactive
inhibition in vivo at 2.5 mg/kg (HCT-116 [9]): 38.8%
inhibition [10]: Active
inhibition [11]: Active
Activity (HCT-116 [12]): Active
Activity (HCT-116 [14]): Dose-dependent effect
Activity (HCT-116 [15]): inactive
inhibition [16]: Active
inhibition in vivo at 2.5 mg/kg (HCT-116 [17]): 43%
